The source made the active and inactive calls. No cut-off for these calls is given here.

The term GI50 denotes the concentration at which growth is held to half of that of the control.

The first experiment deals with HCT-116. The experiment is described as follows: Antimicrofilament activity in human HCT116 cells assessed as loss of microfilament at 0.05 uM by rhodamine-phalloidin staining. In kind it is functional, cell-based.
Take `C/C1=C\[C@H](C)C[C@H](C)OC(=O)/C=C(/c2ccc(O)c(O)c2)NC(=O)[C@@H](Cc2c(Br)[nH]c3ccccc23)N(C)C(=O)[C@H](C)NC(=O)[C@@H](C)C1`: the result was inactive.

As for `COC(=O)C[C@@H](NC(=O)[C@@H](Cc1c(Br)[nH]c2ccccc12)N(C)C(=O)[C@H](C)NC(=O)[C@@H](C)C/C(C)=C/[C@H](C)C[C@H](C)O)c1ccc(O)cc1`, the result was inactive.

As for `C/C(=C\[C@H](C)C[C@H](C)O)C[C@H](C)C(=O)N[C@@H](C)C(=O)N(C)[C@H](Cc1c(Br)[nH]c2ccccc12)C(N)=O`, the outcome was inactive.

On to `C=C1C[C@H](C)C(=O)N[C@@H](C)C(=O)N(C)[C@H](Cc2c(Br)[nH]c3ccccc23)C(=O)N[C@@H](c2ccc(O)cc2)CC(=O)O[C@@H](C)C[C@@H](C)C1=O` [JASPLAKINOLIDE B], for which the result was inactive.

Another experiment relates to HCT-116. The experiment is described as follows: Antimicrofilament activity in human HCT116 cells assessed as additional loss of microfilament network at 0.5 uM by rhodamine-phalloidin staining. In kind it is functional, cell-based.
Take `C=C1C[C@H](C)C(=O)N[C@@H](C)C(=O)N(C)[C@H](Cc2c(Br)[nH]c3ccccc23)C(=O)N[C@@H](c2ccc(O)cc2)CC(=O)O[C@@H](C)C[C@@H](C)C1=O` [JASPLAKINOLIDE B]: the outcome was Active.

A further experiment concerns HCT-116. The experiment is described as follows: Antimicrofilament activity in human HCT116 cells assessed as additional loss of microfilament at 5 uM by rhodamine-phalloidin staining. In kind it is functional, cell-based.
As to `COC(=O)C[C@@H](NC(=O)[C@@H](Cc1c(Br)[nH]c2ccccc12)N(C)C(=O)[C@H](C)NC(=O)[C@@H](C)C/C(C)=C/[C@H](C)C[C@H](C)O)c1ccc(O)cc1`, the result was Active.

On to `C=C1C[C@H](C)C(=O)N[C@@H](C)C(=O)N(C)[C@H](Cc2c(Br)[nH]c3ccccc23)C(=O)N[C@@H](c2ccc(O)cc2)CC(=O)O[C@@H](C)C[C@@H](C)C1=O` [JASPLAKINOLIDE B], for which the result was Active.

The next experiment has as its system HCT-116. The experiment is described as follows: Antimicrofilament activity in human HCT116 cells assessed as loss of microfilament network at 0.5 uM by rhodamine-phalloidin staining. Type of experiment: functional, cell-based.
Consider `C/C1=C\[C@H](C)C[C@H](C)OC(=O)/C=C(/c2ccc(O)c(O)c2)NC(=O)[C@@H](Cc2c(Br)[nH]c3ccccc23)N(C)C(=O)[C@H](C)NC(=O)[C@@H](C)C1`, for which the result was Active.

Turning to `COC(=O)C[C@@H](NC(=O)[C@@H](Cc1c(Br)[nH]c2ccccc12)N(C)C(=O)[C@H](C)NC(=O)[C@@H](C)C/C(C)=C/[C@H](C)C[C@H](C)O)c1ccc(O)cc1`, the result was Active.

As for `C/C(=C\[C@H](C)C[C@H](C)O)C[C@H](C)C(=O)N[C@@H](C)C(=O)N(C)[C@H](Cc1c(Br)[nH]c2ccccc12)C(N)=O`, the outcome was Active.

The test system of another experiment is HCT-116. The experiment is described as follows: Antimicrofilament activity in human HCT116 cells assessed as loss of microfilament at 5 uM by rhodamine-phalloidin staining. Type of experiment: functional, cell-based.
As for `C/C1=C\[C@H](C)C[C@H](C)OC(=O)/C=C(/c2ccc(O)c(O)c2)NC(=O)[C@@H](Cc2c(Br)[nH]c3ccccc23)N(C)C(=O)[C@H](C)NC(=O)[C@@H](C)C1`, the outcome was inactive.

Turning to `C/C(=C\[C@H](C)C[C@H](C)O)C[C@H](C)C(=O)N[C@@H](C)C(=O)N(C)[C@H](Cc1c(Br)[nH]c2ccccc12)C(N)=O`, the outcome was inactive.

Another experiment relates to HCT-116. The experiment is described as follows: Antimicrofilament activity in human HCT116 cells assessed as loss of microfilament at 0.01 uM by rhodamine-phalloidin staining. In kind it is functional, cell-based.
In the case of `C/C1=C\[C@H](C)C[C@H](C)OC(=O)/C=C(/c2ccc(O)c(O)c2)NC(=O)[C@@H](Cc2c(Br)[nH]c3ccccc23)N(C)C(=O)[C@H](C)NC(=O)[C@@H](C)C1`, the result was inactive.

Regarding `COC(=O)C[C@@H](NC(=O)[C@@H](Cc1c(Br)[nH]c2ccccc12)N(C)C(=O)[C@H](C)NC(=O)[C@@H](C)C/C(C)=C/[C@H](C)C[C@H](C)O)c1ccc(O)cc1`, the outcome was inactive.

Regarding `C/C(=C\[C@H](C)C[C@H](C)O)C[C@H](C)C(=O)N[C@@H](C)C(=O)N(C)[C@H](Cc1c(Br)[nH]c2ccccc12)C(N)=O`, the outcome was inactive.

For `C=C1C[C@H](C)C(=O)N[C@@H](C)C(=O)N(C)[C@H](Cc2c(Br)[nH]c3ccccc23)C(=O)N[C@@H](c2ccc(O)cc2)CC(=O)O[C@@H](C)C[C@@H](C)C1=O` [JASPLAKINOLIDE B], the outcome was inactive.

In a further experiment the test system is HCT-116. The experiment is described as follows: Antimicrofilament activity in human HCT116 cells assessed as complete loss of microfilament network at GI50 concentration by rhodamine-phalloidin staining. Type of experiment: functional, cell-based.
Turning to `C=C1C[C@H](C)C(=O)N[C@@H](C)C(=O)N(C)[C@H](Cc2c(Br)[nH]c3ccccc23)C(=O)N[C@@H](c2ccc(O)cc2)CC(=O)O[C@@H](C)C[C@@H](C)C1=O` [JASPLAKINOLIDE B], the result was Active.

Another experiment has as its system MDA-MB-231. The experiment is described as follows: Anticancer activity against human MDA-MB-231 cells. Type of experiment: functional. A digest of the protocol:
(§1)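 NCI-DTP 60 cell line screen; GI50 values supplied by NCI-DTP. HCT-116 GI50 for some entries determined instead by a separate group (Henry Ford Hospital). Compounds failing initial single-dose testing at 10 μM (<25% growth inhibition) were not taken to five-dose testing.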
`C/C1=C\[C@H](C)C[C@H](C)OC(=O)/C=C(/c2ccc(O)c(O)c2)NC(=O)[C@@H](Cc2c(Br)[nH]c3ccccc23)N(C)C(=O)[C@H](C)NC(=O)[C@@H](C)C1` gave a 50% growth inhibitory concentration (GI50) of 2320 nM.

Turning to `C/C(=C\[C@H](C)C[C@H](C)O)C[C@H](C)C(=O)N[C@@H](C)C(=O)N(C)[C@H](Cc1c(Br)[nH]c2ccccc12)C(N)=O`, the concentration for 50% growth inhibition (GI50) came to 22300 nM.

`C=C1C[C@H](C)C(=O)N[C@@H](C)C(=O)N(C)[C@H](Cc2c(Br)[nH]c3ccccc23)C(=O)N[C@@H](c2ccc(O)cc2)CC(=O)O[C@@H](C)C[C@@H](C)C1=O` [JASPLAKINOLIDE B] registered a GI50 of 40 nM.

The subject of another experiment is HCT-116. The experiment is described as follows: Anticancer activity against human HCT116 cells. Type of experiment: functional. The method in brief:
as §1
`C/C1=C\[C@H](C)C[C@H](C)OC(=O)/C=C(/c2ccc(O)c(O)c2)NC(=O)[C@@H](Cc2c(Br)[nH]c3ccccc23)N(C)C(=O)[C@H](C)NC(=O)[C@@H](C)C1` returned a GI50 of 3840 nM.

In turn, `COC(=O)C[C@@H](NC(=O)[C@@H](Cc1c(Br)[nH]c2ccccc12)N(C)C(=O)[C@H](C)NC(=O)[C@@H](C)C/C(C)=C/[C@H](C)C[C@H](C)O)c1ccc(O)cc1` gave a concentration for 50% growth inhibition (GI50) of 270 nM.

As to `C/C(=C\[C@H](C)C[C@H](C)O)C[C@H](C)C(=O)N[C@@H](C)C(=O)N(C)[C@H](Cc1c(Br)[nH]c2ccccc12)C(N)=O`, the GI50 stood at 11100 nM.

`C=C1C[C@H](C)C(=O)N[C@@H](C)C(=O)N(C)[C@H](Cc2c(Br)[nH]c3ccccc23)C(=O)N[C@@H](c2ccc(O)cc2)CC(=O)O[C@@H](C)C[C@@H](C)C1=O` [JASPLAKINOLIDE B] displayed a GI50 of 140 nM.

The next experiment relates to HCT-116. The experiment is described as follows: Antimicrofilament activity in human HCT116 cells assessed as loss of microfilament at 0.1 uM by rhodamine-phalloidin staining. Type of experiment: functional, cell-based.
`C/C1=C\[C@H](C)C[C@H](C)OC(=O)/C=C(/c2ccc(O)c(O)c2)NC(=O)[C@@H](Cc2c(Br)[nH]c3ccccc23)N(C)C(=O)[C@H](C)NC(=O)[C@@H](C)C1`: the result was inactive.

As to `COC(=O)C[C@@H](NC(=O)[C@@H](Cc1c(Br)[nH]c2ccccc12)N(C)C(=O)[C@H](C)NC(=O)[C@@H](C)C/C(C)=C/[C@H](C)C[C@H](C)O)c1ccc(O)cc1`, the outcome was inactive.

For the compound `C/C(=C\[C@H](C)C[C@H](C)O)C[C@H](C)C(=O)N[C@@H](C)C(=O)N(C)[C@H](Cc1c(Br)[nH]c2ccccc12)C(N)=O`, the outcome was inactive.

On to `C=C1C[C@H](C)C(=O)N[C@@H](C)C(=O)N(C)[C@H](Cc2c(Br)[nH]c3ccccc23)C(=O)N[C@@H](c2ccc(O)cc2)CC(=O)O[C@@H](C)C[C@@H](C)C1=O` [JASPLAKINOLIDE B], for which the result was Active.

Another experiment deals with HCT-116. The experiment is described as follows: Antimicrofilament activity in human HCT116 cells assessed as loss of microfilament at 1 uM by rhodamine-phalloidin staining. In kind it is functional, cell-based.
For `C/C1=C\[C@H](C)C[C@H](C)OC(=O)/C=C(/c2ccc(O)c(O)c2)NC(=O)[C@@H](Cc2c(Br)[nH]c3ccccc23)N(C)C(=O)[C@H](C)NC(=O)[C@@H](C)C1`, the result was inactive.

`C/C(=C\[C@H](C)C[C@H](C)O)C[C@H](C)C(=O)N[C@@H](C)C(=O)N(C)[C@H](Cc1c(Br)[nH]c2ccccc12)C(N)=O`: the outcome was inactive.

The subject of the next experiment is HCT-116. The experiment is described as follows: Antimicrofilament activity in human HCT116 cells assessed as additional loss of microfilament at 1 uM by rhodamine-phalloidin staining. In kind it is functional, cell-based.
`COC(=O)C[C@@H](NC(=O)[C@@H](Cc1c(Br)[nH]c2ccccc12)N(C)C(=O)[C@H](C)NC(=O)[C@@H](C)C/C(C)=C/[C@H](C)C[C@H](C)O)c1ccc(O)cc1`: the outcome was Active.

Turning to `C=C1C[C@H](C)C(=O)N[C@@H](C)C(=O)N(C)[C@H](Cc2c(Br)[nH]c3ccccc23)C(=O)N[C@@H](c2ccc(O)cc2)CC(=O)O[C@@H](C)C[C@@H](C)C1=O` [JASPLAKINOLIDE B], the outcome was Active.

Values taken from ChEMBL document CHEMBL1765004 (2011).
